pIC50: −log10 of the molar value.
Experiments:
[1] = biological target: T1, P-selectin (Mus musculus, UniProt Q01102); assay: Blocking activity using seletin-IgG chimeras in a Selectin P competitive binding assay.
T1 sequence (Q01102 whole entry): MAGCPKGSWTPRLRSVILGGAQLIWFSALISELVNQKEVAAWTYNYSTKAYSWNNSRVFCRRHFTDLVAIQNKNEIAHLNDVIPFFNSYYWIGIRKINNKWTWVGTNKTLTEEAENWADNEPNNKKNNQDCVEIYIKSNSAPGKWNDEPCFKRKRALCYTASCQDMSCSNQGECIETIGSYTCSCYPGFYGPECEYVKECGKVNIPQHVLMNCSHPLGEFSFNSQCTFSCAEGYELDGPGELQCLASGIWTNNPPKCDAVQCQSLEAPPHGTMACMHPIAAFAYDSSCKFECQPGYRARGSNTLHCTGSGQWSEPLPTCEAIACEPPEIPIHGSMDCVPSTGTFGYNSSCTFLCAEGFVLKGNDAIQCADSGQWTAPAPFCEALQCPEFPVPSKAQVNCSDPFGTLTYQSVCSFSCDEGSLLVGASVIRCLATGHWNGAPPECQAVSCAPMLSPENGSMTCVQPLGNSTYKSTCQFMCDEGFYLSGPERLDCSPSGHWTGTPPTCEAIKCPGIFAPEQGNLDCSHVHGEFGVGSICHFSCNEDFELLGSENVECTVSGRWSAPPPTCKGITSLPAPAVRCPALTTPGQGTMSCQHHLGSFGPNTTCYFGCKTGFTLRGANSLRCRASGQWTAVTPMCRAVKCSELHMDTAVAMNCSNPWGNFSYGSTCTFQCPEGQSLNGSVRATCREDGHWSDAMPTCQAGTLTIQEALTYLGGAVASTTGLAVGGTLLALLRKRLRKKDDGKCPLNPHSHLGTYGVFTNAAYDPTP
Method in brief: (§1)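 Selectin-Ig fusion protein is premixed for 30 min at room temperature with biotin-anti-human IgG (Fc) and streptavidin-alkaline phosphatase (each 1:500 in 1% BSA-PBS). The complex is preincubated 30 min with test compound (final 100, 25, 6.25, 1.56 µM; 10 mM water stock). It is then bound 45 min at 37 °C to wells coated with sLex-pentaceramide and blocked with 5% BSA. Read-out is p-nitrophenylphosphate absorbance, expressed as % binding versus controls.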

[2] = biological target: T2, E-selectin (Mus musculus, UniProt Q00690); assay: In vitro inhibitory activity against Selectin E-sialyl Lewis X (sLex) binding
T2 sequence (Q00690 whole entry): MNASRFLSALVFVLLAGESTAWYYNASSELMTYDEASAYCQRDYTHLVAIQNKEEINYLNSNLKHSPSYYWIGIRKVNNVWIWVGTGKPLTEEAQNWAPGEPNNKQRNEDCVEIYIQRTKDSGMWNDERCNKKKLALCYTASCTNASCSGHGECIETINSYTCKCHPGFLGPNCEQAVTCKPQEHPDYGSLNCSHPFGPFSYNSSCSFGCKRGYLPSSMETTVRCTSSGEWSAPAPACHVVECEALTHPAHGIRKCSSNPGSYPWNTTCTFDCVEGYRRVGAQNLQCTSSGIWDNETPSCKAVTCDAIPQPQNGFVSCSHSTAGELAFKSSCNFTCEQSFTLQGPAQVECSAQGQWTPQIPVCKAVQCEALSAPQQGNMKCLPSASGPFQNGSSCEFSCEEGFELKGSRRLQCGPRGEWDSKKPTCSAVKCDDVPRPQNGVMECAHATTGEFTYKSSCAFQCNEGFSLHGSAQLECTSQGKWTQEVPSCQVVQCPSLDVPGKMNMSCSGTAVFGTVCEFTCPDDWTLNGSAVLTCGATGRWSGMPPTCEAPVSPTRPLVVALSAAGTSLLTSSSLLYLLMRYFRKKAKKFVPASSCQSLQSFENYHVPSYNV
Method in brief: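 sLex-pentaceramide (100 pmol/well) dried onto wells, blocked with 5% BSA-PBS 1 h RT. E-selectin-Ig fusion premixed 30 min RT with biotin-anti-human IgG(Fc)/streptavidin-alkaline phosphatase. Compounds (water stock 10 mM; final 100, 25, 6.25, 1.56 µM) preincubated with complex 30 min RT, then added to wells 45 min at 37 °C. Read-out: p-nitrophenylphosphate in diethanolamine pH 9.8; % binding versus no-compound control, background without selectin-Ig.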

[3] = biological target: T3, L-selectin (Mus musculus, UniProt P18337); assay: Blocking activity using seletin-IgG chimeras in a Selectin L competitive binding assay.; method in brief: as §1
T3 sequence (P18337 whole entry): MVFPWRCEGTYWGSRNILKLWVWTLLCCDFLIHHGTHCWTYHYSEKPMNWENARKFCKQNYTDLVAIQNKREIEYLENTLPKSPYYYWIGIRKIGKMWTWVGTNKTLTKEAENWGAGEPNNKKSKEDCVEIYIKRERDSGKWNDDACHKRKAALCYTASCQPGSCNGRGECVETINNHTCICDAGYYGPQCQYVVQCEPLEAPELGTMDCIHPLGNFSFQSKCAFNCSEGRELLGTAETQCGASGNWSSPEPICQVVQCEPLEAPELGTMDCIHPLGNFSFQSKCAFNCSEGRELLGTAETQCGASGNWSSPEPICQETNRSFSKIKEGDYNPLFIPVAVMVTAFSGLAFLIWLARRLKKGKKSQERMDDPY

[4] = biological target: T1, P-selectin; assay: Blocking activity using selectin-IgG chimeras in a Selectin P competitive binding assay.; method in brief: as §1
[5] = biological target: T3, L-selectin; assay: Blocking activity using selectin-IgG chimeras in a Selectin L competitive binding assay.; method in brief: as §1

pIC50 [1] | pIC50 [2] | pIC50 [3] | pIC50 [4] | pIC50 [5] | Structure (SMILES)
5.68 | < 3.00 | 4.74 | – | – | CCCCCCCCCCCCCCC(CCCCCCCCCCCCCC)C(=O)N[C@@H](CO[C@@H]1O[C@@H](C)[C@@H](O)[C@H](O)[C@@H]1O)C(=O)N[C@@H](CCC(=O)O)C(=O)NC
6.30 | 4.89 | 5.22 | – | – | CCCCCCCCCCCCCCC(CCCCCCCCCCCCCC)C(=O)N[C@H](CO[C@@H]1O[C@@H](C)[C@@H](O)[C@H](O)[C@@H]1O)C(=O)N[C@@H](CCC(=O)O)C(=O)NC
– | < 3.00 | – | 5.72 | 4.41 | CCCCCCCCCCCCCCC(CCCCCCCCCCCCCC)C(=O)N[C@H](CO[C@@H]1O[C@@H](C)[C@@H](O)[C@H](O)[C@@H]1O)C(=O)N[C@H](CCC(=O)O)C(=O)NC
6.15 | 5.26 | 5.03 | – | – | CCCCCCCCCCCCCCC(CCCCCCCCCCCCCC)C(=O)N[C@@H](CO[C@@H]1O[C@@H](C)[C@@H](O)[C@H](O)[C@@H]1O)C(=O)N[C@H](CCC(=O)O)C(=O)NC
< 3.00 | 3.22 | < 3.00 | – | – | CC(=O)N[C@H]1[C@H]([C@H](O)[C@H](O)CO)O[C@@](O[C@H]2[C@@H](O)[C@@H](CO)O[C@@H](O[C@@H]([C@H](O[C@@H]3O[C@@H](C)[C@@H](O)[C@@H](O)[C@@H]3O)[C@H](C=O)NC(C)=O)[C@H](O)CO)[C@@H]2O)(C(=O)O)C[C@@H]1O [SIALYL LEWIS X]

Structure (SMILES) | pIC50 [1] | pIC50 [2] | pIC50 [3] | pIC50 [4] | pIC50 [5]
CCCCCCCCCCCCCCC(CCCCCCCCCCCCCC)CO[C@@H]1O[C@H](CO)[C@@H](O[C@@H]2O[C@H](CO)[C@H](O)[C@H](OS(=O)(=O)O)[C@H]2O)[C@H](O[C@@H]2O[C@@H](C)[C@@H](O)[C@@H](O)[C@@H]2O)[C@H]1O | 4.00 | 3.55 | 4.52 | – | –

From ChEMBL document CHEMBL1130380, “Studies on selection blockers. 5. Design, synthesis, and biological profile of sialyl Lewis x mimetics based on modified serine-glutamic acid dipeptides” (J Med Chem, 1997)
